Active and inactive are the calls of the source.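 Rule for the calls, unless noted: active = potentiation averaged over duplicate wells exceeding buffer-only control mean by more than 3 SD; inactive = the rest.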
Tested on: not listed separately
Test: nonspecific flux increase, KCNQ1-free cells – parental CHO cells, counter-screen for KCNQ1 potentiator project (AID 493006;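 active = duplicate-averaged activation above buffer control mean plus 5 SD of those controls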;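 for activation: fluorescence ratio of max minus min over baseline after K+ and Tl+ depolarization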)
Conditions: parental CHO-K1 cells, FluxOR thallium flux, at 10 µM; stronger effect = higher value
Procedure, shortened: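 Benchmarks – buffer and R-L3 controls · Assay system – untransfected host CHO-K1 cells with FluxOR thallium dye · Measure – fluorescence change ratio scaled 0% buffer, 100% R-L3 · Technique – kinetic thallium-flux fluorescence · Timing – overnight 37 °C plating, 90 min RT dye, 20 min compound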

Row | SMILES | outcome | activation
1 | COc1cccc(OC)c1C(=O)Nc1cccc(-c2ccc3nncn3n2)c1 | inactive | 
2 | O=C(NNc1nc2c(F)cccc2s1)c1cc(=O)c2ccccc2o1 | inactive | 
3 | CCCCCCCN1N=C(C)C(C(=O)c2ccccc2)C1=O (stereo not given) | inactive | 
4 | OC(CON=C1c2ccccc2-c2ccccc21)CN1CCNCC1 (stereo not given) | inactive | 
5 | CCOC(=O)Cc1csc(NC(=S)NC(=O)c2ccccc2Br)n1 |  | 233% (active)
6 | Cc1cc(C(=O)N/N=C/C=C/c2ccc3c(c2)OCO3)n[nH]1 | inactive | 
7 | O=C(CNC(=O)C(c1ccccc1)c1ccccc1)N/N=C/c1ccc(O)cc1O | inactive | 
8 | O=C(Nc1nnc(-c2ccc3c(c2)CCCC3)o1)c1ccc(Cl)cc1Cl |  | 374% (active)
9 | CCCCN(CCCC)C(=S)NC(=O)C(C)(C)C | inactive | 
10 | Cc1cc(C)n(/N=C/c2cc(Cl)cc(Cl)c2O)c(=O)c1 | inactive | 
11 | Cc1c(-c2ccccc2)sc2nc[nH]c(=S)c12 |  | 307% (active)
12 | Cc1cccc(NC(=S)N/N=C(\c2ccccc2)C(C)C)c1 | inactive | 
13 | O=c1ccc(N=Nc2ccccc2)ccc1O |  | 322% (active)
14 | CC(C)OC(=O)c1c(NS(=O)(=O)c2ccccc2)sc2c1CCCC2 |  | 262% (active)
15 | CCNC(=S)Nc1nc2c(cc1C(=O)OCC)CCCC2 |  | 140% (active)
16 | C/C(=N/NC(=O)c1cc(C2CC2)[nH]n1)c1cccs1 |  | 150% (active)
17 | CC1(C)CC[C@]2(C(=O)O)CC[C@]3(C)C(=CCC4[C@@]5(C)CC[C@H](O)C(C)(C)C5[C@H](O)C[C@]43C)[C@@H]2C1 (stereo not given in full) |  | 184% (active)
18 | CC1(C)CC(=O)C2=C(C1)N(c1cccc(Cl)c1)C(=O)NC2(C(F)(F)F)C(F)(F)F | inactive | 
19 | Cc1cccc(OCC(=O)O/N=C(\N)c2ccc(Cl)cc2)c1 | inactive | 
20 | O=C(COc1ccccc1Cl)N(Cc1cccs1)C1CCS(=O)(=O)C1 (stereo not given) | inactive | 

Row | SMILES | outcome | activation
21 | Nc1cc(=O)[nH]c(SCC(=O)N2CCN(S(=O)(=O)c3ccc4ccccc4c3)CC2)n1 | inactive | 
22 | O=C(NCc1ccccc1)/C(=C/c1ccccc1)NC(=O)c1ccco1 | inactive | 
23 | COc1ccc(C)c2sc(NC(=O)C3=COCCO3)nc12 | inactive | 
24 | N#CC(c1cccc(Cl)c1)c1ccc2c(C(F)(F)F)cc(C(F)(F)F)nc2n1 (stereo not given) |  | 144% (active)
25 | O=C(N/N=C/c1ccccn1)c1cc(-c2ccc(Br)cc2)nc2ccccc12 |  | 142% (active)
26 | Cc1ccc(NC(=O)CCS(=O)(=O)c2cccc3nonc23)c(Br)c1 | inactive | 
27 | CCCCCC/C(C)=C1/SC(=S)NC1=O |  | 752% (active)
28 | Cc1[nH]c(-c2ccccn2)nc(=S)c1Cl |  | 244% (active)
29 | Cc1ccc(C)c(N(CC(=O)NC2CCCC2)C(=O)CCC(=O)Nc2nccs2)c1 | inactive | 
30 | CC/C(=N\NC(=S)Nc1cccc(C)c1)c1ccccc1 | inactive | 
31 | O=C(NN1C(=O)C2C(c3ccccc3)C=CC(c3ccccc3)C2C1=O)c1ccncc1 (stereo not given) |  | 176% (active)
32 | Nc1nc(NCc2ccco2)nc(NC2CCCCC2)c1[N+](=O)[O-] | inactive | 
33 | O=c1c(O)c(-c2ccc3c(c2)OCO3)oc2ccccc12 | inactive | 
34 | Cc1ccc(OCC(=O)NNC(=S)NC(=O)c2cccs2)c(C)c1 |  | 195% (active)
35 | N=C1S/C(=C\c2ccc(-c3cccc(Cl)c3)o2)C(=O)N1c1nccs1 | inactive | 
36 | CC1=CC(=O)C(C(C)C)=CC1=NC(=O)c1ccc(C)cc1 | inactive | 
37 | COc1ccc(NC(=O)C(=O)NNC(=O)c2cccs2)c(OC)c1 |  | 246% (active)
38 | COC(=O)c1sc(-c2ccc(C(C)(C)C)cc2)cc1NC(=O)/C=C/C(=O)O |  | 427% (active)
39 | O=S1(=O)Nc2c(ccc3cccnc23)-c2ccccc21 | inactive | 
40 | O=C(NC(=S)Nc1ccccc1N1CCOCC1)c1ccc(-c2ccccc2F)o1 |  | 147% (active)

Target: Potassium voltage-gated channel subfamily KQT member 1 (Homo sapiens) (UniProt P51787)
Sequence (P51787 whole entry, looked up): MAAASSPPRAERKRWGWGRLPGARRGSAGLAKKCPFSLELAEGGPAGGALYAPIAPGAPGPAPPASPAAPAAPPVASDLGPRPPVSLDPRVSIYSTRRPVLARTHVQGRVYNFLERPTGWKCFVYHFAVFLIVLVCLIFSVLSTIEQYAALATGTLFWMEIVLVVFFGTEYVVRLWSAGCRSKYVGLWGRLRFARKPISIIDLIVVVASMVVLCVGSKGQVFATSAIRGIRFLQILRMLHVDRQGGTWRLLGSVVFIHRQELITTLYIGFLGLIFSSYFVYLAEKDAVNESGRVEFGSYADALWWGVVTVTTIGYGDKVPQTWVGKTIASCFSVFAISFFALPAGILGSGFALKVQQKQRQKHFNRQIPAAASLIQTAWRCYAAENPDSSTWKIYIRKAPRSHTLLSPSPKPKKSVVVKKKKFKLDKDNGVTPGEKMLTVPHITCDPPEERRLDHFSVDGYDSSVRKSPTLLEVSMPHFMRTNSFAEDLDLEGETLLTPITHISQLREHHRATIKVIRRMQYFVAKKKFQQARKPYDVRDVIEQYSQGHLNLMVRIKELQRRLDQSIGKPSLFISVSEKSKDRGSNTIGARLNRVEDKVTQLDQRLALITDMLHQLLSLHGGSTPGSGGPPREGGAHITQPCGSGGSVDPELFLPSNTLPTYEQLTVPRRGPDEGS
Test: enhancement of KCNQ1 channel thallium flux – FluxOR thallium flux, CHO cells, duplicates, confirmation (AID 493007);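 for outcome: cells depolarized by a potassium plus thallium sulfate stimulus after compound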
Conditions: KCNQ1 cell line, FluxOR thallium flux fluorescence, at 10 µM; stronger effect = higher value, % of reference activator effect, buffer zero
Procedure, shortened: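 Material: CHO cells stably expressing the KCNQ1 potassium channel / Times: dye 90 min then compound 20 min, both at room temperature / Detection: kinetic thallium influx fluorescence with FluxOR dye, 10 s baseline, 110 s post-stimulus / Benchmarks: buffer-only wells as 0% and R-L3 activator as 100% / Replicates: each compound tested in duplicate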

Row | SMILES | outcome | potentiation
41 | COc1cccc(OC)c1C(=O)Nc1cccc(-c2ccc3nncn3n2)c1 | inactive | 
42 | O=C(NNc1nc2c(F)cccc2s1)c1cc(=O)c2ccccc2o1 | inactive | 
43 | CCCCCCCN1N=C(C)C(C(=O)c2ccccc2)C1=O (stereo not given) | inactive | 
44 | OC(CON=C1c2ccccc2-c2ccccc21)CN1CCNCC1 (stereo not given) | inactive | 
45 | CCOC(=O)Cc1csc(NC(=S)NC(=O)c2ccccc2Br)n1 |  | 51% (active)
46 | Cc1cc(C(=O)N/N=C/C=C/c2ccc3c(c2)OCO3)n[nH]1 | inactive | 
47 | O=C(CNC(=O)C(c1ccccc1)c1ccccc1)N/N=C/c1ccc(O)cc1O | inactive | 
48 | O=C(Nc1nnc(-c2ccc3c(c2)CCCC3)o1)c1ccc(Cl)cc1Cl |  | 176% (active)
49 | CCCCN(CCCC)C(=S)NC(=O)C(C)(C)C | inactive | 
50 | Cc1cc(C)n(/N=C/c2cc(Cl)cc(Cl)c2O)c(=O)c1 | inactive | 
51 | Cc1c(-c2ccccc2)sc2nc[nH]c(=S)c12 |  | 130% (active)
52 | Cc1cccc(NC(=S)N/N=C(\c2ccccc2)C(C)C)c1 |  | 32% (active)
53 | O=c1ccc(N=Nc2ccccc2)ccc1O |  | 138% (active)
54 | CC(C)OC(=O)c1c(NS(=O)(=O)c2ccccc2)sc2c1CCCC2 |  | 126% (active)
55 | CCNC(=S)Nc1nc2c(cc1C(=O)OCC)CCCC2 |  | 35% (active)
56 | C/C(=N/NC(=O)c1cc(C2CC2)[nH]n1)c1cccs1 |  | 31.5% (active)
57 | CC1(C)CC[C@]2(C(=O)O)CC[C@]3(C)C(=CCC4[C@@]5(C)CC[C@H](O)C(C)(C)C5[C@H](O)C[C@]43C)[C@@H]2C1 (stereo not given in full) |  | 40.5% (active)
58 | CC1(C)CC(=O)C2=C(C1)N(c1cccc(Cl)c1)C(=O)NC2(C(F)(F)F)C(F)(F)F |  | 19.5% (active)
59 | Cc1cccc(OCC(=O)O/N=C(\N)c2ccc(Cl)cc2)c1 | inactive | 
60 | O=C(COc1ccccc1Cl)N(Cc1cccs1)C1CCS(=O)(=O)C1 (stereo not given) | inactive | 

Row | SMILES | outcome | potentiation
61 | Nc1cc(=O)[nH]c(SCC(=O)N2CCN(S(=O)(=O)c3ccc4ccccc4c3)CC2)n1 | inactive | 
62 | O=C(NCc1ccccc1)/C(=C/c1ccccc1)NC(=O)c1ccco1 | inactive | 
63 | COc1ccc(C)c2sc(NC(=O)C3=COCCO3)nc12 | inactive | 
64 | N#CC(c1cccc(Cl)c1)c1ccc2c(C(F)(F)F)cc(C(F)(F)F)nc2n1 (stereo not given) |  | 234% (active)
65 | O=C(N/N=C/c1ccccn1)c1cc(-c2ccc(Br)cc2)nc2ccccc12 |  | 51.5% (active)
66 | Cc1ccc(NC(=O)CCS(=O)(=O)c2cccc3nonc23)c(Br)c1 | inactive | 
67 | CCCCCC/C(C)=C1/SC(=S)NC1=O |  | 264% (active)
68 | Cc1[nH]c(-c2ccccn2)nc(=S)c1Cl |  | 106% (active)
69 | Cc1ccc(C)c(N(CC(=O)NC2CCCC2)C(=O)CCC(=O)Nc2nccs2)c1 | inactive | 
70 | CC/C(=N\NC(=S)Nc1cccc(C)c1)c1ccccc1 |  | 104% (active)
71 | O=C(NN1C(=O)C2C(c3ccccc3)C=CC(c3ccccc3)C2C1=O)c1ccncc1 (stereo not given) |  | 18% (active)
72 | Nc1nc(NCc2ccco2)nc(NC2CCCCC2)c1[N+](=O)[O-] | inactive | 
73 | O=c1c(O)c(-c2ccc3c(c2)OCO3)oc2ccccc12 |  | 41.5% (active)
74 | Cc1ccc(OCC(=O)NNC(=S)NC(=O)c2cccs2)c(C)c1 |  | 76.5% (active)
75 | N=C1S/C(=C\c2ccc(-c3cccc(Cl)c3)o2)C(=O)N1c1nccs1 |  | 19% (active)
76 | CC1=CC(=O)C(C(C)C)=CC1=NC(=O)c1ccc(C)cc1 | inactive | 
77 | COc1ccc(NC(=O)C(=O)NNC(=O)c2cccs2)c(OC)c1 |  | 37.5% (active)
78 | COC(=O)c1sc(-c2ccc(C(C)(C)C)cc2)cc1NC(=O)/C=C/C(=O)O |  | 130% (active)
79 | O=S1(=O)Nc2c(ccc3cccnc23)-c2ccccc21 |  | 21% (active)
80 | O=C(NC(=S)Nc1ccccc1N1CCOCC1)c1ccc(-c2ccccc2F)o1 |  | 51.5% (active)

Source: PubChem BioAssay
